Results from different studies.
Target: Activin receptor type-1B (ACVR1B, Homo sapiens, UniProt P36896)
Sequence (P36896 24-505, as in one of the studies): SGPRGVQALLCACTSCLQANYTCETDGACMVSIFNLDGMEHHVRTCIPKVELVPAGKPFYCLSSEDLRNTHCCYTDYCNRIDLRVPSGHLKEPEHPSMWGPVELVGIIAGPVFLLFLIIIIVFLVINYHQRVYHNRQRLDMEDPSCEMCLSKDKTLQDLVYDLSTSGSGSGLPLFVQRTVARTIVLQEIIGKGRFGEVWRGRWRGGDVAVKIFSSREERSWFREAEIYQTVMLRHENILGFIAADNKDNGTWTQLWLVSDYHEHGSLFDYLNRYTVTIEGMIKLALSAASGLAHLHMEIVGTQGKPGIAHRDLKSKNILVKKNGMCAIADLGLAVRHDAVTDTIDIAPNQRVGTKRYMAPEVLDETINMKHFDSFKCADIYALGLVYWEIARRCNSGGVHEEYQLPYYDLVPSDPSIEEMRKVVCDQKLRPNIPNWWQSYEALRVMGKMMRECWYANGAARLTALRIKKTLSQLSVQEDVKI

C=CC(=O)N1CCC(C(=O)NCC(=O)N2CCN(c3nc(-c4cnc(N)nc4C(F)F)nc(N4CCOCC4)n3)CC2)CC1 — remaining binding (binding; competition with immobilised ligand; 1 µM): 82%
O=C(NS(=O)(=O)c1ccc(NCC2CCOCC2)c([N+](=O)[O-])c1)c1ccc(N2CCN(Cc3ccc(C(F)(F)F)cc3-c3ccc(Cl)cc3)CC2)cc1Oc1cnc2[nH]ccc2c1 — remaining binding (cell-free assay; competition with immobilised ligand; 1 µM): 59%
N[C@H]1CCN(c2nccc(-c3cnn4ncccc34)n2)C1 — remaining binding (binding; 1 µM): 77%
CNC(=O)[C@@H]1CC[C@@H](n2c(-c3ccc4cnccc4c3)nc3ccc(C(=O)NCc4cccc(C(N)=O)c4)cc32)C1 — remaining binding (binding; competition with immobilised ligand; 1 µM): 100%
O=C(Nc1cnc(Oc2ccc(F)cc2)nc1)N1CCc2ncccc2[C@@H]1c1ccc(F)cc1 — remaining binding (cell-free assay; competition with immobilised ligand; 1 µM): 100%
CC1CCCN1c1nccc(-c2cnn3ncccc23)n1 (stereo not shown) — remaining binding (binding; 1 µM): 88%
O=C(NCc1ncc(C(F)(F)F)cc1Cl)c1ccc2c(c1)C1(CCS(=O)(=O)CC1)[C@@H](C1CC1)N2S(=O)(=O)c1ccc(F)cc1 — remaining binding (cell-free assay; competition with immobilised ligand; 1 µM): 87%
CN(C)c1ncc(F)c(-c2cnn3ncccc23)n1 — remaining binding (binding; 1 µM): 100%
CN(C)c1ncnc(-c2ccc3nc(Nc4cc(CN5CCN(C(=O)CC(F)(F)F)CC5)ccn4)[nH]c3c2)c1Cl — remaining binding (cell-free assay; competition with immobilised ligand; 1 µM): 91%
Cc1cnn2ncc(-c3ccnc(N(C)C)n3)c2c1 — remaining binding (binding; 1 µM): 100%
COc1cnc(Nc2cccc(S(N)(=O)=O)c2)nc1N1CCN(c2ccccc2)C(=O)C1 — remaining binding (binding; competition with immobilised ligand; 1 µM): 100%
C[C@@H]1CN(c2ccc3ncc(-c4ccc5[nH]nc(C6CC6)c5c4)n3n2)C[C@H](C)O1 — remaining binding (binding; competition with immobilised ligand; 0.5 µM): 100%
COc1ccc2c(c1)O[C@@H](c1ccc(OC)c(OC)c1)C[C@H]2NC(=O)C1(c2ccc3c(c2)OC(F)(F)O3)CC1 — remaining binding (cell-free assay; competition with immobilised ligand; 1 µM): 67%
O=C(Nc1c[nH]nc1C(=O)NC1CCNCC1)c1cc(F)cc(F)c1 — remaining binding (binding; competition with immobilised ligand; 1 µM): 90%
O=C(NCCCN1CCOCC1)c1ccc(Nc2ncc(Cl)c(-c3ccc(Cl)s3)n2)cc1 — remaining binding (binding; competition with immobilised ligand; 1 µM): 59%
C[C@@H]1CCN(c2nccc(-c3cnn4ncccc34)n2)C1 — remaining binding (binding; 1 µM): 76%
O=C(c1ccc(Nc2nccc(-c3cc4ccccc4s3)n2)cc1)N1CCC(N2CCCC2)CC1 — remaining binding (binding; competition with immobilised ligand; 1 µM): 71%
F[C@@H]1CCN(c2nccc(-c3cnn4ncccc34)n2)C1 — remaining binding (binding; 1 µM): 100%
COc1ncc2cc3ccccc3nc2c1C#N — remaining binding (cell-free assay; competition with immobilised ligand; 5 µM): 88%
CC(C)CC(=O)N1CCc2nc(-c3ccc(Br)cc3)nc(N(C)Cc3ccccc3)c2C1 — remaining binding (cell-free assay; competition with immobilised ligand; 0.1 µM): 89%
Cc1cnc(Nc2ccc(C(=O)N3CCC(N4CCCC4)CC3)cc2)nc1-c1cc2ccccc2s1 — remaining binding (binding; competition with immobilised ligand; 1 µM): 33%
Cc1nc(N2CC[C@@H](O)C2)ncc1-c1cc(C(F)(F)F)cc2[nH]ncc12 — remaining binding (cell-free assay; competition with immobilised ligand; 1 µM): 100%
c1cncc(-c2cccc(Nc3nccc(NC4CCCCC4)n3)c2)c1 — remaining binding (binding; competition with immobilised ligand; 10 µM): 75%
CCC(=O)N[C@@H]1CC[C@H](C(=O)N(C)c2ccc(-c3nc4ccccc4o3)cc2)C1 — remaining binding (cell-free assay; competition with immobilised ligand; 1 µM): 100%
Nc1ncc2c(n1)-c1c([nH]c3ccc(C#CC4CC4)cc13)CCCC2 — remaining binding (binding; competition with immobilised ligand; 1 µM): 89%
